The values that follow come from article PMC3288193 (Clinical Immunology (Orlando, Fla.), 2011).

Test [1] has as its system LN cells of HLA-DR4 (DRB1*0401) transgenic mice. The test is described as follows: T cell proliferation of LN cells from peptide-immunized DR4 mice. The class given is in vivo, mouse. The settings on record: DR4 mice immunized with mixture of 2231-M1, -M2, -M3, 3 μg each in CFA; Fig. 5C. Summed up:
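Mixed peptides (3 μg each in CFA) were injected subcutaneously via hind footpad and tail base. After two weeks, pooled draining inguinal/popliteal LN cells (0.5×10^6/well) were stimulated 48 h with ORG or MOD peptides (0, 1, 3, 10 μg/ml) in RPMI 1640 with 2% FBS and 0.5% hemophilic mouse serum. Cells were pulsed with 1 μCi [3H]-thymidine for 16–20 h and beta-counted. Results are background-subtracted ΔCPM, mean ± SEM of triplicates.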

Test [2] relates to purified Class II molecules (DRB1*0101, DRB1*0301, DRB1*0401, DRB1*0701, DRB1*1501). The test is described as follows: Competition-based class II HLA binding assay. Also noted: species or system human. As to conditions: test peptide 100 μM; average of 5 DRB1 alleles; Fig. 2. Summed up:
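Non-biotinylated test peptides (HPLC-purified ≥80%) at 100 μM competed against biotinylated standard peptide (0.1 μM) for purified class II molecules (50 nM), 24 h at 37°C. Complexes were captured on ELISA plates with pan anti-class II L243, then incubated with europium-streptavidin for 1 h at RT, developed 15–20 min, and read by TRF. Triplicates. Percent inhibition per allele was averaged across five alleles.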

Test [3] concerns LN cells of hemophilic FVIII KO E16 mice (H-2b). The experiment in a line: T cell proliferation of LN cells from peptide-immunized E16 mice. The settings on record: LN cells stimulated with 2191 in presence of competitor ORG peptides over a range of concentrations, Appendix Fig. 1. It is filed as in vivo, mouse.

With “2231-M1: modified (MOD) version of 2231-O with F2234G mutation (QVDGQKTMKVTGVTTQGVKSL)”, the “de novo immunogenicity of MOD peptides (T cell proliferation)” value in test [1] is recorded as “significantly lower”. Besides, the “effect of modification on average HLA binding versus ORG peptide” value in test [2] is “lower HLA binding”.

With “2191-M1: modified (MOD) version of 2191-O with one substitution, F2196G (TASSYGTNMFATWSPSKARL)”, the “effect of modification on average HLA binding versus ORG peptide” value in test [2] is “only moderately reduced binding”.

For “2191-O: original (ORG) human FVIII C2 domain epitope cluster peptide, amino acid positions 2191–2210 (TASSYFTNMFATWSPSKARL)”, the “effect of competitor ORG peptides on 2191-O-specific proliferation” value in test [3] is listed as “not affected by the presence of competitor ORG peptides”. Moreover, in test [2], the “HLA binding, average across HLA alleles (rank among ORG peptides)” value was “bound strongest”.
